Data from ChEMBL document CHEMBL6103596, “Design, Synthesis, and Biological Evaluation of BODIPY-Caged Resiquimod as a Dual-Acting Phototherapeutic” (J Med Chem, 2025).
The source made the active and inactive calls. No cut-off for these calls is given here.

How the values were obtained:
[1] = Phototoxicity in human A549 cells assessed as cell viability at 10 uM under 530 ot 650nm 30 mW LED light irradiation and measured after 72 hrs by CCK-8 method relative to control; type: functional; settings: A549, light or radiation study, read-out: Activity
Summary of the method: (§1)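 A549, HaCaT and HeLa cells seeded at 2 × 10^3 cells/well in phenol red-free DMEM with 10% FBS. After 24 h, medium replaced with 1% DMSO containing 10 μM compound. After 90 min, one plate kept dark and one exposed to 530 or 650 nm LED (30 mW) for 15 min. Plates incubated 72 h, then CCK-8 read at 450 nm. Viability taken relative to dark control. Triplicates (HaCaT six).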

[2] = Dark toxicity in human HeLa cells assessed as cell viability at 10 uM under dark condition and measured after 72 hrs by CCK-8 method relative to control; type: cell-based; settings: read-out: Activity; summary of the method: as §1
AD293 [3] = test: Effect on morphological changes in human AD293 cells at 10 uM; type: functional, cell-based
Summary of the method: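 AD293 cells treated with 10 μM compound, followed by LED irradiation or kept unirradiated, then morphology examined by microscopy.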

AD293 [4] = test: Effect on morphological changes in human AD293 cells stable expressing TLR7 at 10 uM pretreated with N-Acetylcysteine for 30 mins followed by compound addition and measured after 30 mins under LED light irradiation at 650 nm by microscopic analysis; type: functional, cell-based
Summary of the method: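 TLR7-stable AD293 cells seeded at 20,000/well. After 24 h, medium switched to Opti-MEM. 1 h later, 10 mM N-acetyl-cysteine added. 30 min after that, cells given 10 μM compound and exposed to 650 nm LED for 30 min, or shielded from light as control. Cells observed by microscope 24 h after drug treatment.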

[5] = Dark toxicity in human HaCaT cells assessed as cell viability at 10 uM under dark condition and measured after 72 hrs by CCK-8 method relative to control; type: cell-based; settings: read-out: Activity; summary of the method: as §1
[6] = target: T1, Toll-like receptor 7 (Homo sapiens) (UniProt Q9NYK1); test: Activation of TLR7 in human AD293 cells assessed as IkappaB-alpha degradation at 10 uM preincubated with NAC followed by compound addition and measured after 30 mins under 650nm red light irradiation by Western blot analysis; type: cell-based; settings: filed as activator
T1 sequence (whole entry): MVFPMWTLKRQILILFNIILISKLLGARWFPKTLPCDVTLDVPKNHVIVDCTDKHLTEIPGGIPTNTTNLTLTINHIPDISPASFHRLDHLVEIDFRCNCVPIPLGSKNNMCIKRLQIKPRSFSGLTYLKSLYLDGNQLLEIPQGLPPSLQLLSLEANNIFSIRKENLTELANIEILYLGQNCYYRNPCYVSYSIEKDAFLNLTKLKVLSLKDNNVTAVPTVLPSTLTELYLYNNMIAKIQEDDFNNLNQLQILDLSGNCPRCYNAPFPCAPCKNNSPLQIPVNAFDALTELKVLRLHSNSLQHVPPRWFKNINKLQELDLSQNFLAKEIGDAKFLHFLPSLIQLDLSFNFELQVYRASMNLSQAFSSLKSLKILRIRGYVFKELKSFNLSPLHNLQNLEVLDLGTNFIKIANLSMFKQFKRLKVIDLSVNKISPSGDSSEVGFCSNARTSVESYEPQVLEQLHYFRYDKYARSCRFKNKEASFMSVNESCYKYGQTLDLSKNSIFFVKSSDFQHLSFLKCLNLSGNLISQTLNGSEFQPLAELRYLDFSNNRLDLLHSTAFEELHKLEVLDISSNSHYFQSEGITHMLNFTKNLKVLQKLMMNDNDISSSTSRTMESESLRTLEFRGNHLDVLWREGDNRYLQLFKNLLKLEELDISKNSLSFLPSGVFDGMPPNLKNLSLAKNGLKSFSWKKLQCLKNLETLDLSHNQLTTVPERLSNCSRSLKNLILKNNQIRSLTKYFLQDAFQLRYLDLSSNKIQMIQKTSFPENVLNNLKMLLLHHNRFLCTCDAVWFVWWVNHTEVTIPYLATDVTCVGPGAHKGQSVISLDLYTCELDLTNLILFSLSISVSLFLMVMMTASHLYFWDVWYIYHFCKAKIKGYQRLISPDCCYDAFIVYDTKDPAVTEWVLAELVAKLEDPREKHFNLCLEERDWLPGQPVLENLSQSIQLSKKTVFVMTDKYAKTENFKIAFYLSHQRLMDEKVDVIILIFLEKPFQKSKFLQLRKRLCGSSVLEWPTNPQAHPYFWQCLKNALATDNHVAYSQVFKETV
Summary of the method: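 Stable TLR7-expressing AD293 line made by TLR7 plasmid transfection and hygromycin B selection (250 μg/mL, 10 days). Cells pretreated with N-acetyl-cysteine, then given 10 μM compound, with or without 30 min 650 nm red-light irradiation. Lysates run on 10% SDS-PAGE and blotted to PVDF. Total IκB probed (1:1000) with GAPDH loading control, ECL detection. Means of three experiments.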

[7] = Dark toxicity in human A549 cells assessed as cell viability at 10 uM under dark condition and measured after 72 hrs by CCK-8 method relative to control; type: cell-based; settings: read-out: Activity; summary of the method: as §1
AD293 [8] = test: Cytotoxicity against human AD293 cells assessed as cell viability at 0.1 to 10 uM incubated for 24 hrs by MTT assay; type: toxicity, cell-based; settings: ad293, 24 h, dose 0.1-10 µM
Summary of the method: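 AD293 cells seeded at 4 × 10^4 cells/well in DMEM with 10% FBS. Next day, compound (100 nM, 1 μM, 10 μM) or vehicle added in serum-free DMEM for 24 h, no irradiation. MTT (5 mg/mL reagent) added for 3 h at 37 °C, formazan dissolved in DMSO, absorbance read at 590 nm. Triplicate wells, four independent experiments.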

[9] = Photosensitizing ability of the compound assessed as singlet oxygen quantum yield under 600nm monochromatic light irradiation by DPBF based assay relative to control; type: functional
Summary of the method: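 Singlet oxygen generation followed by the decrease in DPBF absorbance under irradiation. DPBF (20–25 μm) used at 5–10-fold excess over compound (2.5–5 μm).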

[10] = Photorelease activity of the compound in aqueous medium assessed as reduction in lamda maximum at 30 uM measured after 1 hr under 525 nm LED light radiation by UV-vis spectroscopy analysis; type: ADME; settings: buffer
[11] = Thermal stability of compound in DMSO-d6 at 37.5 degree C measured after 2 days by 1H NMR spectroscopy analysis relative to control; type: physicochemical; settings: 48 h; time 2 day
Summary of the method: (§2)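 Compound in DMSO-d6 followed by 1H NMR. Degradation taken from the intensity of three signals (one resiquimod, one BODIPY, and the linkage NH), each relative to the DMSO-d6 internal standard, and the three averaged.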

[12] = Phototoxicity in human HaCaT cells assessed as cell viability at 10 uM under 530 ot 650nm 30 mW LED light irradiation and measured after 72 hrs by CCK-8 method relative to control; type: functional; settings: light or radiation study, read-out: Activity; summary of the method: as §1
[13] = Thermal stability of compound in DMSO-d6 at 37.5 degree C measured after 1 day by 1H NMR spectroscopy analysis relative to control; type: physicochemical; settings: 24 h; summary of the method: as §2
[14] = Phototoxicity in human HeLa cells assessed as cell viability at 10 uM under 530 ot 650nm 30 mW LED light irradiation and measured after 72 hrs by CCK-8 method relative to control; type: functional; settings: light or radiation study, read-out: Activity; summary of the method: as §1
[15] = Photorelease activity of the compound in CH3CN at 532nm laser light measured upto 60 mins under air condition by HPLC analysis relative to control; type: ADME; set-up: dose or concentration left out as unconfirmed; settings: 1 h
[16] = Photorelease activity of the compound in CH3CN assessed as retention time under 532nm laser light by HPLC analysis; type: physicochemical
[17] = Thermal stability of compound in DMSO-d6 at 37.5 degree C measured before 24 hrs by 1H NMR spectroscopy analysis; type: physicochemical; summary of the method: as §2
[18] = Thermal stability of compound in DMSO-d6 at 37.5 degree C measured after 3 days by 1H NMR spectroscopy analysis relative to control; type: physicochemical; settings: 72 h; time 3 day; summary of the method: as §2
[19] = Photorelease activity of the compound in DMSO-d6 measured after 1 hr under 532nm YAG laser radiation by 1H NMR spectroscopy analysis relative to control; type: ADME
[20] = Photorelease activity of the compound in aqueous medium at 30 uM measured after 1 hr under dark condition by UV-vis spectroscopy analysis; type: ADME; settings: buffer
[21] = Photophysical property of the compound assessed as fluorescence quantum yield; type: physicochemical
[22] = Photorelease activity of the compound in CH3CN at 532nm laser light measured upto 60 mins under argon condition by HPLC analysis relative to control; type: ADME; set-up: dose or concentration left out as unconfirmed; settings: 1 h

| Activity [6] | Retention_time [16] [min] | Activity [21] | Structure (SMILES) | viability at 72 h, 10 µM [2] [%] | viability at 72 h, 10 µM [5] [%] | viability at 72 h, 10 µM [7] [%] | Activity (AD293 [8]) | Activity [9] [%] | other results |
| --- | --- | --- | --- | --- | --- | --- | --- | --- | --- |
| Active |  |  | CCOCc1nc2c(N)nc3ccccc3c2n1CC(C)(C)O [RESIQUIMOD] | 4 | 32 | 19 |  |  | viability at 10 µM [1]: 21%; Activity (AD293 [3]): inactive; Activity (AD293 [4]): inactive |
| Active | 6.8 | 0.809 | CCOCc1nc2c(NC(=O)OCC3=C4C(C)=CC(C)=[N+]4[B-](F)(F)n4c(C)cc(C)c43)nc3ccccc3c2n1CC(C)(C)O | 2 | 6 | 19 | Toxic | 3.2 | Activity [10]: Active; Activity [11]: 22%; viability at 10 µM [12]: 88%; Activity [13]: 12%; viability at 10 µM [14]: 54%; Activity [15]: ~ 68%; Activity [17]: Not_active; Activity [18]: 31%; Activity [19]: 100%; Activity [20]: Not_active; Activity [22]: ~ 77% |
|  | 4.15 | 0.835 | CC1=CC(C)=[N+]2C1=C(CO)c1c(C)cc(C)n1[B-]2(F)F |  |  |  | Toxic | 7 |  |
